# Tested on: HEK-293T
# Experiment: Multiplex assay against HEK293T;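 as to Population Tubulin-Different-Phenotype (%): share of the cells with healthy nuclei that show this phenotype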
# Format: toxicity, cell-based
# Conditions: human
# Procedure, shortened: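 Four dyes were applied at seeding to live cells: Hoechst33342, BioTracker Green Microtubule Cytoskeleton Dye, MitoTracker Red and Annexin V Alexa Fluor 680. Imaging after compound addition used a CQ1 microscope at 37°C and 5% CO2. CellPathfinder machine-learning gating then sorted cells into Hoechst high-intensity objects or normal cells, normal cells into healthy, pyknosed or fragmented nuclei, and pyknosed cells into mitotic or apoptotic, with tubulin, mitochondrial-mass and membrane-permeability phenotypes given as per cents of healthy-nucleus cells.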
# [1] = 12 h, 1 µM, compound concentration 1 uM, replicate 1
# [2] = 12 h, 1 µM, compound concentration 1 uM, replicate 2
# [3] = 12 h, 10 µM, compound concentration 10 uM, replicate 1
# [4] = 12 h, 10 µM, compound concentration 10 uM, replicate 2
# [5] = 24 h, 1 µM, compound concentration 1 uM, replicate 1
# [6] = 24 h, 1 µM, compound concentration 1 uM, replicate 2
# [7] = 24 h, 10 µM, compound concentration 10 uM, replicate 1
# [8] = 24 h, 10 µM, compound concentration 10 uM, replicate 2
# [9] = 48 h, 1 µM, compound concentration 1 uM, replicate 1
# [10] = 48 h, 1 µM, compound concentration 1 uM, replicate 2
# [11] = 48 h, 10 µM, compound concentration 10 uM, replicate 1
# [12] = 48 h, 10 µM, compound concentration 10 uM, replicate 2
structure (smiles),measurement,setting,value
COc1cc(-n2cnc3cc(-c4ccc(Cl)cc4)sc3c2=O)ccc1OCCN1CCCC1,Population Apoptotic (%),[1],59%
same,Population Fragmented Nuclei (%),[1],8%
same,Population Healthy Nuclei (%),[1],32%
same,Population Hoechst High Intensity Objects (%),[1],15%
same,Population Membrane Permeable-Phenotype (%),[1],1%
same,Population Mitochondria Different-Phenotype (%),[1],96%
same,Population Mitotic Cells (%),[1],40%
same,Population Normal (%),[1],84%
same,Population Pyknosed Nuclei (%),[1],58%
same,Population Tubulin-Different-Phenotype (%),[1],93%
same,Total Cell Count,[1],212
same,Population Apoptotic (%),[2],20%
same,Population Fragmented Nuclei (%),[2],5%
same,Population Healthy Nuclei (%),[2],40%
same,Population Hoechst High Intensity Objects (%),[2],4%
same,Population Membrane Permeable-Phenotype (%),[2],7%
same,Population Mitochondria Different-Phenotype (%),[2],42%
same,Population Mitotic Cells (%),[2],80%
same,Population Normal (%),[2],95%
same,Population Pyknosed Nuclei (%),[2],53%
same,Population Tubulin-Different-Phenotype (%),[2],60%
same,Total Cell Count,[2],265
same,Population Apoptotic (%),[3],57%
same,Population Fragmented Nuclei (%),[3],23%
same,Population Healthy Nuclei (%),[3],1%
same,Population Hoechst High Intensity Objects (%),[3],23%
same,Population Membrane Permeable-Phenotype (%),[3],0%
same,Population Mitochondria Different-Phenotype (%),[3],75%
same,Population Mitotic Cells (%),[3],42%
same,Population Normal (%),[3],76%
same,Population Pyknosed Nuclei (%),[3],74%
same,Population Tubulin-Different-Phenotype (%),[3],75%
same,Total Cell Count,[3],285
same,Population Apoptotic (%),[4],79%
same,Population Fragmented Nuclei (%),[4],16%
same,Population Healthy Nuclei (%),[4],15%
same,Population Hoechst High Intensity Objects (%),[4],4%
same,Population Membrane Permeable-Phenotype (%),[4],33%
same,Population Mitochondria Different-Phenotype (%),[4],58%
same,Population Mitotic Cells (%),[4],20%
same,Population Normal (%),[4],95%
same,Population Pyknosed Nuclei (%),[4],67%
same,Population Tubulin-Different-Phenotype (%),[4],66%
same,Total Cell Count,[4],242
same,Population Apoptotic (%),[5],72%
same,Population Fragmented Nuclei (%),[5],11%
same,Population Healthy Nuclei (%),[5],37%
same,Population Hoechst High Intensity Objects (%),[5],14%
same,Population Membrane Permeable-Phenotype (%),[5],1%
same,Population Mitochondria Different-Phenotype (%),[5],100%
same,Population Mitotic Cells (%),[5],27%
same,Population Normal (%),[5],85%
same,Population Pyknosed Nuclei (%),[5],50%
same,Population Tubulin-Different-Phenotype (%),[5],86%
same,Total Cell Count,[5],207
same,Population Apoptotic (%),[6],27%
same,Population Fragmented Nuclei (%),[6],4%
same,Population Healthy Nuclei (%),[6],61%
same,Population Hoechst High Intensity Objects (%),[6],2%
same,Population Membrane Permeable-Phenotype (%),[6],7%
same,Population Mitochondria Different-Phenotype (%),[6],52%
same,Population Mitotic Cells (%),[6],72%
same,Population Normal (%),[6],97%
same,Population Pyknosed Nuclei (%),[6],33%
same,Population Tubulin-Different-Phenotype (%),[6],66%
same,Total Cell Count,[6],325
same,Population Apoptotic (%),[7],73%
same,Population Fragmented Nuclei (%),[7],31%
same,Population Healthy Nuclei (%),[7],0%
same,Population Hoechst High Intensity Objects (%),[7],30%
same,Population Membrane Permeable-Phenotype (%),[7],0%
same,Population Mitochondria Different-Phenotype (%),[7],0%
same,Population Mitotic Cells (%),[7],26%
same,Population Normal (%),[7],69%
same,Population Pyknosed Nuclei (%),[7],68%
same,Population Tubulin-Different-Phenotype (%),[7],0%
same,Total Cell Count,[7],277
same,Population Apoptotic (%),[8],90%
same,Population Fragmented Nuclei (%),[8],20%
same,Population Healthy Nuclei (%),[8],22%
same,Population Hoechst High Intensity Objects (%),[8],7%
same,Population Membrane Permeable-Phenotype (%),[8],21%
same,Population Mitochondria Different-Phenotype (%),[8],68%
same,Population Mitotic Cells (%),[8],9%
same,Population Normal (%),[8],92%
same,Population Pyknosed Nuclei (%),[8],57%
same,Population Tubulin-Different-Phenotype (%),[8],48%
same,Total Cell Count,[8],228
same,Population Apoptotic (%),[9],53%
same,Population Fragmented Nuclei (%),[9],13%
same,Population Healthy Nuclei (%),[9],62%
same,Population Hoechst High Intensity Objects (%),[9],9%
same,Population Membrane Permeable-Phenotype (%),[9],5%
same,Population Mitochondria Different-Phenotype (%),[9],73%
same,Population Mitotic Cells (%),[9],46%
same,Population Normal (%),[9],90%
same,Population Pyknosed Nuclei (%),[9],23%
same,Population Tubulin-Different-Phenotype (%),[9],67%
same,Total Cell Count,[9],312
same,Population Apoptotic (%),[10],20%
same,Population Fragmented Nuclei (%),[10],4%
same,Population Healthy Nuclei (%),[10],79%
same,Population Hoechst High Intensity Objects (%),[10],3%
same,Population Membrane Permeable-Phenotype (%),[10],6%
same,Population Mitochondria Different-Phenotype (%),[10],21%
same,Population Mitotic Cells (%),[10],79%
same,Population Normal (%),[10],96%
same,Population Pyknosed Nuclei (%),[10],16%
same,Population Tubulin-Different-Phenotype (%),[10],57%
same,Total Cell Count,[10],539
same,Population Apoptotic (%),[11],76%
same,Population Fragmented Nuclei (%),[11],45%
same,Population Healthy Nuclei (%),[11],0%
same,Population Hoechst High Intensity Objects (%),[11],29%
same,Population Membrane Permeable-Phenotype (%),[11],0%
same,Population Mitochondria Different-Phenotype (%),[11],100%
same,Population Mitotic Cells (%),[11],23%
same,Population Normal (%),[11],70%
same,Population Pyknosed Nuclei (%),[11],54%
same,Population Tubulin-Different-Phenotype (%),[11],100%
same,Total Cell Count,[11],270
same,Population Apoptotic (%),[12],89%
same,Population Fragmented Nuclei (%),[12],21%
same,Population Healthy Nuclei (%),[12],28%
same,Population Hoechst High Intensity Objects (%),[12],10%
same,Population Membrane Permeable-Phenotype (%),[12],12%
same,Population Mitochondria Different-Phenotype (%),[12],73%
same,Population Mitotic Cells (%),[12],10%
same,Population Normal (%),[12],89%
same,Population Pyknosed Nuclei (%),[12],50%
same,Population Tubulin-Different-Phenotype (%),[12],38%
same,Total Cell Count,[12],256
